Assay outcomes deposited in PubChem BioAssay by several laboratories.
Only some compounds are listed: those with a hit (about 1.2% of all), similar ones and a draw of the others.
Runt-SMMHC FRET: Runt domain-CBFb-SMMHC interaction inhibition | Q01196+Q13951 | Cerulean-Runt/Venus-CBFb-SMMHC FRET ratio 530/480, 1 h | inhibition, % at 20 µM | 0.74% of 220,000 active | AID 1434;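 active = mean inhibition across duplicate retests at 20 µM reaching about 50%, limit read from the data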;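 note: 0% = DMSO wells and 100% = wells with excess untagged CBFb-SMMHC; inhibitors lower the FRET ratio by blocking Runt binding to CBFb-SMMHC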
Target sequence (Q01196 whole entry, looked up, the tested form may be a part): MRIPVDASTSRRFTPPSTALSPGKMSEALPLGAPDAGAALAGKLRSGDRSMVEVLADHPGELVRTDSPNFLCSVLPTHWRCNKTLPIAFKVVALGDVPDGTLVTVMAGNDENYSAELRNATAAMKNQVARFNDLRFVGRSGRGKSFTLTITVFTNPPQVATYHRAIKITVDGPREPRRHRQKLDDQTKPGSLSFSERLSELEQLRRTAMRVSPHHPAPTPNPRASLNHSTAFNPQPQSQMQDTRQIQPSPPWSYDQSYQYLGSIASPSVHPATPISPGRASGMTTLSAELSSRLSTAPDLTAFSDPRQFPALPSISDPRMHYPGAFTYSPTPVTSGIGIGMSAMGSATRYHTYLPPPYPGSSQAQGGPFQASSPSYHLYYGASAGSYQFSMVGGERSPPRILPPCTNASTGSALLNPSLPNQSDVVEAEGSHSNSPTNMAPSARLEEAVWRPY
Target sequence (Q13951 whole entry, looked up, the tested form may be a part): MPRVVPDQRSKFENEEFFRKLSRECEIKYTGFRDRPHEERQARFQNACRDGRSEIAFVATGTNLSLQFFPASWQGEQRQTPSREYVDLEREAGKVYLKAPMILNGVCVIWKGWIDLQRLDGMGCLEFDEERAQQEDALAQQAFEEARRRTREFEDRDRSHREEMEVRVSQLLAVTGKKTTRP
CaV13 ICDI inh: Primary screen for inhibitors of IQ motif and Ca2+-dependent inactivation inhibitor domain binding in CACNA1D, Förster resonance energy transfer in living cells, … | AID 743397 | HEK cells, CFP/YFP FRET ICDI-IQ, plate reader, 10 min; percent FRET-ratio fall versus neutral wells | 0.098% of 340,000 active | inhibition, % at 12.3 µM;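 active = mean replicate inhibition of at least 30% and at least 1% of replicates passing that level; inconclusive = only one of the two criteria is met; inactive = neither criterion is met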;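 note: 0% = median of the neutral control wells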
RanGTP-Imp inh: disruptors of Ran-importin-beta complex formation – biochemical, FRET, CFP-Ran, YFP-importin-beta, homogeneous, primary screen | cell-free CFP-Ran/YFP-importin-beta FRET ratio | inhibition, % (no concentration beside the values) | 1.1% of 300,000 active;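 active = more than half of the replicate wells show a fall in the fluorescence ratio signal beyond about 16%, limit read from the data, passing the limit was not always enough; inconclusive = exactly half of the replicate wells pass the set limit; inactive = fewer than half of replicates pass the limit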;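 note: 0% = DMSO wells and 100% = Ran loaded with GDP instead of GTP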
Runt-CBFb FRET: inhibitors of human RUNX1 Runt domain binding to CBFb | Q01196+Q13951 | Cerulean-Runt/Venus-CBFb FRET ratio 530/480, 1 h | inhibition, % at 20 µM | 0.46% of 220,000 active;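 active = inhibition over about 50% at 20 µM in the single-dose screen, limit read from the data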;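 note: 0% = DMSO wells and 100% = excess unlabeled CBFb competitor control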
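System: Cerulean-labeled Runt domain protein | Quantity: 100 nM of each labeled protein | Schedule: 1 h compound exposure, room temperature | Detection: Fluorescence energy transfer, 422 nm excitation, 530/480 nm emission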
YIC counter: counter-screen for RanGTP-importin-beta inhibitors: YIC FRET probe. Purified YIC probe, intramolecular FRET ratio YFP/CFP. 40% of 1,000 active. shares compounds with RanGTP-Imp inh. IC50, µM;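 active = fitted half-maximal inhibitory concentration no more than tenfold above the top dose tested; inconclusive = flat fit with 30 to 70% activity, or poor fit; inactive = half-maximal concentration beyond tenfold above the top dose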
An asterisk follows results filed as active; u = inconclusive; x = no result given.

SMILES	Runt-SMMHC FRET	CaV13 ICDI inh	RanGTP-Imp inh	Runt-CBFb FRET	YIC counter
c1ccc(-n2nnnc2-c2cnc(-c3cccnc3)nc2-c2cccs2)cc1	-2	-5	17*	-3	>50
COc1ccc(-n2c(C)cc(/C=C3/SC(=S)N(C)C3=O)c2C)cc1	-51	-3	23*	-7	>50
OCCNc1nc(-c2ccccc2)nc2ccccc12	2	-2	17*	1	>50
CCCNC(=S)N1CCC(C(=O)c2ccc3c(c2)OCCO3)CC1	2	-5	-1	-1	x
O=C(c1ccc([N+](=O)[O-])cc1[N+](=O)[O-])N1CCN(C(=O)C2CCCO2)CC1 (centres undefined)	x	-6	x	x	x
CCOC(=O)C1=C(C)NC2=C(C(=O)C(C(=O)OCC)C(c3ccccc3OC)C2)C1c1ccccn1 (centres undefined)	83*	2	18*	21	23*
Cc1cc(NC(=O)C23CC4CC(C2)CC(n2cnc([N+](=O)[O-])n2)(C4)C3)no1	-6	-4	x	4	x
CN(C(=O)CSc1ncnc2ccccc12)C1CCCCC1	x	-4	x	x	x
COc1ccc(NC(=O)c2cc3ccccc3oc2=O)c(OC)c1	x	-5	u	x	x
C=CCn1c(-c2csc(-c3ccccc3)n2)n[nH]c1=S	10	-6	1	17	x
O=C(Oc1ccc2c3c(c(=O)oc2c1)CCCC3)c1ccco1	166*	x	17*	130*	20*
Cc1ccc(C)c(OCCSc2nnc(C)c(=O)[nH]2)c1	5	5	-1	-1	x
O=c1[nH]c(Nc2ccccn2)cc2ccccc12	x	-11	38*	x	>50
CC1CCN(c2nc3ccccc3nc2C(C#N)C(=O)OC2CCCCC2)CC1 (centres undefined)	-17	x	20*	-1	15*
Cc1ccc(OCc2nnc(SCC(=O)CC(=O)Nc3ccccc3)o2)cc1	3	-5	27*	-4	>50
Cc1c(OCC(=O)NCc2ccncc2)ccc2c3c(c(=O)oc12)CCC3	x	-7	17*	x	>50
COc1ccc(CC(=O)N2CCN=C2SCc2cccc([N+](=O)[O-])c2)cc1	2	5	1	-1	x
CCc1ccc(C2C3=C(CC(C)(C)CC3=O)Nc3c2c(=O)[nH]c2nc(C)nn32)cc1 (centres undefined)	x	-4	40*	62*	7.1*
COc1ccc(-c2cc(C(F)(F)F)n3nc(N)nc3n2)cc1	59*	-6	27*	26	21*
CC(=O)c1cccc(NC(=O)C(C)OC(=O)CCn2c(C)csc2=O)c1 (centres undefined)	x	-5	x	x	x
CCN1C(=S)SC(=O)C1=C1C=C(C)N(Cc2ccco2)C(C)=C1	47	-4	37*	7	11*
COc1ccc(CCn2c(=N)c(S(=O)(=O)c3ccc(Cl)cc3)cc3c(=O)n4ccccc4nc32)cc1	x	-3	9	x	x
CC(=O)Oc1cc2oc(=O)cc(C)c2cc1OC(C)=O	42	-4	30*	81*	45*
CCC(=O)Nc1cccc(C2=NOC3(C2)C[C@@H](C(N)=O)N(C(=O)CC(c2ccccc2)c2ccccc2)C3)c1 (some centres undefined)	-4	-2	-3	2	x
Cc1ccc2c(c1)C(=O)CC1(CCCCCC1)O2	-4	-5	3	1	x
SMILES	Runt-SMMHC FRET	CaV13 ICDI inh	RanGTP-Imp inh	Runt-CBFb FRET	YIC counter
CCCc1c(C(=O)N/N=C(\C)c2cc(C)sc2C)nnn1-c1nonc1N	x	-3	x	x	x
O=C1CC(/C=C/c2ccco2)=Nc2ccccc2N1	-1	x	24*	13	>50
COc1ccc2cc(C(C)=O)c(=O)oc2c1	62*	-4	19*	19	35*
Cc1cc(C)cc(-n2c(C)cc(/C=C3\C(=N)N4N=C(CC(C)C)SC4=NC3=O)c2C)c1	-61	-3	5	-52	x
COc1ccccc1C#Cc1ccc2c(=O)c3ccccc3n(C)c2c1	x	-5	40*	x	0.72*
Cc1ccc2cc(C#N)c(N3CCCN(C(=O)C4CCCO4)CC3)nc2c1 (centres undefined)	2	-7	18*	4	26*
CCC(C)c1ccc(OCC(=O)O)cc1 (centres undefined)	-3	-4	24*	3	>50
c1ccc2c(c1)nc(NCC1CCCO1)c1nnnn12 (centres undefined)	28	-5	23*	18	28*
CCCC(=O)NNc1c2ccccc2nc2ccccc12	26	-4	21*	40	>50
CC(=O)C1=CCC(c2ccccc2)N(S(=O)(=O)c2ccccc2C)C1 (centres undefined)	x	-5	x	x	x
COc1cc(C(=O)N2CCCN(c3nc4cc(C)ccc4cc3C#N)CC2)cc(OC)c1OC	44	-8	52*	4	15*
O=C(CN1C2CCCC1CC(NC(=O)c1ccco1)C2)Nc1ccccc1C(F)(F)F (centres undefined)	2	-4	17*	-8	>50
Cc1ccc2nc(NCCNC(=O)c3ccccc3)c(C#N)cc2c1	x	3	49*	x	4.7*
CC(C)(NC(=O)c1cc(Cl)c2ccccc2c1O)C(=O)O	5	-4	8	29	x
O=C(Nc1ccc2[nH]c(=O)[nH]c2c1)c1ccc(Cl)c(Cl)c1	0	-2	-13	0	x
O=C(COC(=O)c1cc(=O)c2ccccc2o1)Nc1ccc2ccccc2c1	4	-6	0	-2	x
O=C(NNC(=S)NC(=O)c1ccccc1[N+](=O)[O-])c1ccccc1O	1	-3	19*	4	>50
O=C(Cc1c2ccccc2nc2ccccc12)c1ccccc1	115*	-4	22*	126*	>50
Oc1ccc(-c2[nH]ncc2-c2cccc3cccnc23)c(O)c1	2	-2	17*	0	>50
COc1ccccc1CNC(=O)COC(=O)Cc1ccc(F)cc1	x	-3	0	x	x
O=[N+]([O-])c1cccc(N=Cc2ccccc2)c1	x	-5	x	x	x
CCNC(=S)N/N=C/c1ccc(OCc2ccc(C(=O)OC)cc2)cc1	-2	-2	2	-2	x
Cc1ccc(-c2nnn(CC(=O)N(c3ccccc3)C(C(=O)NCC3CCCO3)c3ccc(Cl)cc3)n2)cc1 (centres undefined)	1	-6	21*	-4	>50
CN(C)CCCN(C(=O)c1ccc(Br)s1)c1nc2cc3c(cc2s1)OCCO3	x	-6	22*	x	>50
COc1ccccc1CNC(=O)COC(=O)Cc1ccc(Cl)cc1	-5	-4	17*	0	>50
Cn1cnnc1SCC(=O)c1cc2ccccc2oc1=O	5	-8	18*	13	>50
